Data reported in ChEMBL document CHEMBL4304834, “3-Amino-chromanes and Tetrahydroquinolines as Selective 5-HT2B, 5-HT7, or σ1 Receptor Ligands” (ACS Med Chem Lett, 2019).

How the values were obtained:
[1] = target: 5-hydroxytryptamine receptor 1B (Homo sapiens, UniProt P28222); test: Displacement of [3H]5-CT from human recombinant 5-HT1B receptor expressed in stable HEK cells after 90 mins by microbeta scintillation counting method; type: cell-based
How it was run: (§1)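 Radioligand binding was run by the NIMH Psychoactive Drug Screening Program. Compounds were first screened at 10 μM. Those giving ≥50% binding were taken to full competition curves. Ki is reported as pKi from a sigmoidal curve fit of triplicate measurements in a single experiment; the error is the curve-fit error.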

[2] = target: 5-hydroxytryptamine receptor 5A (Homo sapiens, UniProt P47898); test: Displacement of [3H]-LSD from human recombinant 5-HT5A receptor expressed in Flp-In CHO cells after 90 mins by microbeta scintillation counting method; type: cell-based
Chain of 5-hydroxytryptamine receptor 5A (P47898 whole entry): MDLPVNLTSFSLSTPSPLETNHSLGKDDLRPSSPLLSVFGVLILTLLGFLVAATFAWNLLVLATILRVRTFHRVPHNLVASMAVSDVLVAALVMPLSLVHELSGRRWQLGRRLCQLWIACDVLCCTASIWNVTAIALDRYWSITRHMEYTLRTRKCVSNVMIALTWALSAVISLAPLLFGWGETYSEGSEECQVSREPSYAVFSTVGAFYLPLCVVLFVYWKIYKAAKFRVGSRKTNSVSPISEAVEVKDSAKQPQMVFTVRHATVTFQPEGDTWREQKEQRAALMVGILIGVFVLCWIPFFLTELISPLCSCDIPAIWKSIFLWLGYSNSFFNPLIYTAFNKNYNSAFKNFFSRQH
How it was run: (§2)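 Radioligand binding run by the NIMH Psychoactive Drug Screening Program. […] Otherwise Ki comes from sigmoidal curve fits of triplicate measurements in a single experiment, or is averaged over repeated experiments each run in triplicate.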

[3] = target: T1, Alpha-1D adrenergic receptor (Homo sapiens, UniProt P25100); test: Displacement of [3H]-Prazosin from human recombinant adrenergic Alpha1D receptor expressed in cells after 90 mins by microbeta scintillation counting method; type: cell-based; how it was run: as §1
T1 sequence (P25100 whole entry): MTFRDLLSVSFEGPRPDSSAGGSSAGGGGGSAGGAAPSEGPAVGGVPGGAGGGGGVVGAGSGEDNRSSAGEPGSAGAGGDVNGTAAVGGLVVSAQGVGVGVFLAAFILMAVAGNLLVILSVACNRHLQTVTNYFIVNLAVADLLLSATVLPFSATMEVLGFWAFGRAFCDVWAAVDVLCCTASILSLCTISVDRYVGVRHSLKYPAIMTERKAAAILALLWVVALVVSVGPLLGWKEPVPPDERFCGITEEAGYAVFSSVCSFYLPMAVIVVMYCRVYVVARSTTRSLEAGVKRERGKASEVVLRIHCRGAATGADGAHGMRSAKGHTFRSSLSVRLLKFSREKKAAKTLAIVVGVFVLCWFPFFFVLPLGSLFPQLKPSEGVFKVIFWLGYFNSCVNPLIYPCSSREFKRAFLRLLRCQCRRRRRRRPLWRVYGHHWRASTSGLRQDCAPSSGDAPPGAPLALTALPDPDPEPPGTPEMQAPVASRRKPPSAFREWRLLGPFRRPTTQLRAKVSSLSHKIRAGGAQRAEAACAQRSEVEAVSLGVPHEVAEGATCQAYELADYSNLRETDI

[4] = Displacement of [3H]-Flunitrazepam from BZP receptor in rat brain after 90 mins by microbeta scintillation counting method; type: tissue-based
How it was run: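 Radioligand binding run by the NIMH Psychoactive Drug Screening Program. Otherwise Ki comes from sigmoidal curve fits of triplicate measurements in a single experiment, or is averaged over repeated experiments each run in triplicate.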

D(1A) dopamine receptor = D(1A) dopamine receptor (Homo sapiens, UniProt P21728); test: Displacement of [3H]-SCH23390 from human recombinant dopamine D1 receptor expressed in HEKT cells after 90 mins by microbeta scintillation counting method; type: cell-based; how it was run: as §1
Chain of D(1A) dopamine receptor (P21728 whole entry): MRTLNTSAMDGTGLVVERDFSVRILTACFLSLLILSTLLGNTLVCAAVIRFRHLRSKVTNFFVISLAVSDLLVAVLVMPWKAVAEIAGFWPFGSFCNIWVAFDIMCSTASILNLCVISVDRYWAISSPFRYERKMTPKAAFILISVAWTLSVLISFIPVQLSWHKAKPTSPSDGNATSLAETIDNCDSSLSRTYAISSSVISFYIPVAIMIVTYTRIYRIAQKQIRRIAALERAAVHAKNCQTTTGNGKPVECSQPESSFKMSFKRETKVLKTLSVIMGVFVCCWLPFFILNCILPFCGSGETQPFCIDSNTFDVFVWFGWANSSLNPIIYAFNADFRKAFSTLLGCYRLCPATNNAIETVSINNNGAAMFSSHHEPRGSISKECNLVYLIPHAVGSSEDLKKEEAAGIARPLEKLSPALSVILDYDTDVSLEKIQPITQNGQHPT

Histamine H1 receptor = Histamine H1 receptor (Homo sapiens, UniProt P35367); test: Displacement of [3H]-Pyrilamine from human recombinant histamine H1 receptor expressed in stable HEK cells after 90 mins by microbeta scintillation counting method; type: cell-based; how it was run: as §1
Chain of Histamine H1 receptor (P35367 whole entry): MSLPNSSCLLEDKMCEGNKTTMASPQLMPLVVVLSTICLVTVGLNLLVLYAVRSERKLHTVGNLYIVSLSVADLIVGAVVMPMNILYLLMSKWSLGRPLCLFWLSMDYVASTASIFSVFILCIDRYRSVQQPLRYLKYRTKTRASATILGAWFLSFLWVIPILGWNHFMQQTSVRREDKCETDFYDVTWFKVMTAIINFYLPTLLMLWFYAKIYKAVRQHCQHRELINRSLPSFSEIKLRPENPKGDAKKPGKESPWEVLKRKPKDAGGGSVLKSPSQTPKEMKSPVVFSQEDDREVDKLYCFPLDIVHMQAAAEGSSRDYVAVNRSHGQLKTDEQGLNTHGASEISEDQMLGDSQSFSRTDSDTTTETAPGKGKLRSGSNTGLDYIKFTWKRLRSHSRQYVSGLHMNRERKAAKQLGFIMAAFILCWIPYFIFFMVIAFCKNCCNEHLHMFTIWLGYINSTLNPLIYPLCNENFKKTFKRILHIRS

Histamine H4 receptor [5] = target: T2, Histamine H4 receptor (Homo sapiens, UniProt Q9H3N8); test: Displacement of [3H]-Histamine from human recombinant histamine H4 receptor expressed in HEKT cells after 90 mins by microbeta scintillation counting method; type: cell-based; how it was run: as §2
T2 sequence (Q9H3N8 whole entry): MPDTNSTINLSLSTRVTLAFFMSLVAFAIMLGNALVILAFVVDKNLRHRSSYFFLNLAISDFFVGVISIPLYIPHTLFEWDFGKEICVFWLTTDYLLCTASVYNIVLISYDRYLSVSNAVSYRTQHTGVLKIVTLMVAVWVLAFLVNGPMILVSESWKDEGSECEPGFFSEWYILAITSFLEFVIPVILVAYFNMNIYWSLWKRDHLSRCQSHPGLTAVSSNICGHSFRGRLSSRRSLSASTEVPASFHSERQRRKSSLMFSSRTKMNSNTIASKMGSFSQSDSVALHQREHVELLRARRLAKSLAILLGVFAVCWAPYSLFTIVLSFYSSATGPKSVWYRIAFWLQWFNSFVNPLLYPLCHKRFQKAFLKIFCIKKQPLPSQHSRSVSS

[6] = target: 5-hydroxytryptamine receptor 1D (Homo sapiens, UniProt P28221); test: Displacement of [3H]5-CT from human recombinant 5-HT1D receptor transiently expressed in HEKT cells at 10 uM after 90 mins by microbeta scintillation counting method relative to control; type: cell-based
Chain of 5-hydroxytryptamine receptor 1D (P28221 whole entry): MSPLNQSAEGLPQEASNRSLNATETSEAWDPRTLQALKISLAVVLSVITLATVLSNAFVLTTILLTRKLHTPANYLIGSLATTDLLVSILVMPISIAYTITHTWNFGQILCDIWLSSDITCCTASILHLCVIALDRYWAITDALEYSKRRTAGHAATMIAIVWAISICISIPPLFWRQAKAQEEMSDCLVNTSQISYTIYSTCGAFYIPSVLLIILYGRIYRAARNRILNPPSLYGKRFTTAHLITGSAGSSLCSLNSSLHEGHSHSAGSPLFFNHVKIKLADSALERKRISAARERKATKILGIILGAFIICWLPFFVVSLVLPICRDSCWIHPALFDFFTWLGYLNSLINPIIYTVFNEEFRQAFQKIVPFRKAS

[7] = target: T3, 5-hydroxytryptamine receptor 3A (Homo sapiens) (UniProt P46098); test: Displacement of [3H]-GR65630 from human recombinant 5-HT3 receptor expressed in HEKT cells at 10 uM after 90 mins by microbeta scintillation counting method relative to control; type: cell-based; how it was run: as §2
T3 sequence (whole entry): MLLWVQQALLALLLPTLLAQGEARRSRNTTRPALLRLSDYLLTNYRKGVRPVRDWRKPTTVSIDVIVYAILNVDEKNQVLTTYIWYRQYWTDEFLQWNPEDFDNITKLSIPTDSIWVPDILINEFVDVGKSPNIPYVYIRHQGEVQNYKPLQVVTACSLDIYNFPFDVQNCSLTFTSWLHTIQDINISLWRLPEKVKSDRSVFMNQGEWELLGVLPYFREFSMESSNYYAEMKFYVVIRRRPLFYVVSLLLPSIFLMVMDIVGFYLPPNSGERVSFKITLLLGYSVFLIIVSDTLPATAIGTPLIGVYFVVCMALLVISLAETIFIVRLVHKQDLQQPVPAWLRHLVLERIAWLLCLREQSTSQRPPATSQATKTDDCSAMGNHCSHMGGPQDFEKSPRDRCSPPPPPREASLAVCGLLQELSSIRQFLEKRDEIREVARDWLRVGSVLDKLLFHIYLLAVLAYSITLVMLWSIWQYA

[8] = target: GABA-A receptor; anion channel (Rattus norvegicus) (UniProt O09028+P15431+P18506+P18508+P19969+P20236+P23574+P23576+P28471+P28473+P30191+P62813+P63079+P63138+Q91ZM7+Q9ES14); test: Displacement of [3H]-Muscimol from GABAA receptor in rat brain at 10 uM incubated for 90 mins by microbeta scintillation counting method relative to control; type: tissue-based; how it was run: as §2
Histamine H2 receptor = Histamine H2 receptor (Homo sapiens, UniProt P25021); test: Displacement of [125I]-Iodoaminopotentidine from human recombinant histamine H2 receptor expressed in stable HEK cells at 10 uM after 90 mins by microbeta scintillation counting method relative to control; type: cell-based; how it was run: as §2
Chain of Histamine H2 receptor (P25021 whole entry): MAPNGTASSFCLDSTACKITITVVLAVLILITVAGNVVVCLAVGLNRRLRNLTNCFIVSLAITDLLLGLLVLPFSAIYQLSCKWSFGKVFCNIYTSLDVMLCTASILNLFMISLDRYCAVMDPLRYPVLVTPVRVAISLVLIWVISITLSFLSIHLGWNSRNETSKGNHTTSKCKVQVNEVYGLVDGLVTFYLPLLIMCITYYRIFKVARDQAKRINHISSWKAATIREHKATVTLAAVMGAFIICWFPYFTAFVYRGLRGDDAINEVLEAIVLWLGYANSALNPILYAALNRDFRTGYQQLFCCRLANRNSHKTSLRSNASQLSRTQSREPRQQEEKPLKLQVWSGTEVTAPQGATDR

Histamine H4 receptor [9] = target: T2, Histamine H4 receptor; test: Displacement of [3H]-Histamine from human recombinant histamine H4 receptor expressed in HEKT cells at 10 uM after 90 mins by microbeta scintillation counting method relative to control; type: cell-based; how it was run: as §2

Chain of 5-hydroxytryptamine receptor 1B (P28222 whole entry): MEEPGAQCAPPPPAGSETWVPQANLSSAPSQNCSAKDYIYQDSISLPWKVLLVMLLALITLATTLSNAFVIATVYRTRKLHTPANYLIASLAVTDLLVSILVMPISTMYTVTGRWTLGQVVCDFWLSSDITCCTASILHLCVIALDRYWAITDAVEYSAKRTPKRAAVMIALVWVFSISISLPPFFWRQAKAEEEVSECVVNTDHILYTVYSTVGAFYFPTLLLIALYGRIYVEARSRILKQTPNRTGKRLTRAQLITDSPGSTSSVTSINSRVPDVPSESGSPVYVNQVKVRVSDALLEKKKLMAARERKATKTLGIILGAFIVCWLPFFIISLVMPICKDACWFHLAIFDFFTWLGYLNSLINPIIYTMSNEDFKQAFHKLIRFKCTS

| SMILES | Ki [1] [µM] | Ki [2] [µM] | Ki [3] [µM] | pKi [4] | Ki (D(1A) dopamine receptor) [µM] | Ki (Histamine H1 receptor) [µM] | Ki (Histamine H4 receptor [5]) [µM] | inhibition [6] [%] | inhibition [7] [%] | inhibition [8] [%] | inhibition (Histamine H2 receptor) [%] | inhibition (Histamine H4 receptor [9]) [%] |
| --- | --- | --- | --- | --- | --- | --- | --- | --- | --- | --- | --- | --- |
| CC[C@H]1c2cc(OC)ccc2CC[C@@]1(C)N (racemic) | > 10 | 2 | > 10 | 5.8 | > 10 | 3.16 | > 10 | < 50 | < 50 | < 50 | < 50 | < 50 |
| CC[C@H]1c2cc(C)ccc2OC[C@@]1(C)N (racemic) | > 10 | > 10 | > 10 | < 5 | > 10 | > 10 | > 10 | < 50 | < 50 | < 50 | < 50 | < 50 |
| CC[C@H]1c2ccccc2N(c2ccccc2)C[C@@]1(C)N (racemic) | > 10 | > 10 | > 10 | – | > 10 | > 10 | > 10 | – | – | – | – | – |
| C[C@@]12CN(c3ccccc3)c3ccccc3[C@@H]1CCN2 (racemic) | > 10 | – | 1 | – | > 10 | > 10 | > 10 | – | – | – | – | – |
| COc1cc(OC)c2c(c1)OC[C@@]1(C)NCC[C@@H]21 (racemic) | > 10 | – | > 10 | 5.2 | > 10 | > 10 | > 10 | < 50 | < 50 | < 50 | < 50 | < 50 |
